From ChEMBL document CHEMBL1156389, “Aglacins A-D, first representatives of a new class of aryltetralin cyclic ether lignans from Aglaia cordata” (J Nat Prod, 2001)
Activity calls are given as the source filed them. The calls are words filed in the database; no cut-off is given here.

Experiments:
[1] = tested on: HL-60; experiment: Cytotoxicity against human HL60 cells at 2 mg/mL to 10 ng/mL by MTT assay; assay type: functional, cell-based
Procedure, shortened: (§1)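 Antiproliferative MTT assay on the human leukemia line HL-60, the human carcinoma line HELA and the KB line. Compounds were tested over 2 mg/mL to 10 ng/mL, in triplicate.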

[2] = tested on: HeLa; experiment: Cytotoxicity against human HeLa cells at 2 mg/mL to 10 ng/mL by MTT assay; assay type: functional, cell-based; procedure, shortened: as §1

SMILES | Activity [1] | Activity [2]
COc1ccc([C@@H]2c3c(cc(OC)c(OC)c3OC)C[C@@H]3COC[C@H]32)cc1OC | inactive | inactive
COc1cc([C@H]2c3c(cc(OC)c(OC)c3OC)C(=O)[C@@H]3COC[C@@H]23)cc(OC)c1OC | inactive | inactive
COc1cc([C@@H]2c3c(cc(OC)c(OC)c3OC)C[C@@H]3COC[C@H]32)cc(OC)c1OC | inactive | inactive
COc1cc([C@@H]2c3c(cc(OC)c(OC)c3OC)[C@H](OC(C)=O)[C@@H]3COC[C@@H]23)cc(OC)c1OC | inactive | inactive
